Measured values collected from several papers.
Each line is one published result; the experiments were not run side by side.
Medium: plasma

| SMILES | species | route | dose | setting | measurement | value |
| --- | --- | --- | --- | --- | --- | --- |
| N#Cc1cccc(-c2ccc3ncc(-c4cc(F)cc(F)c4)c(N4CCC(N)CC4)c3c2)c1O | male human | oral | 20 mg | single dose | AUC | 2360 ng·h/mL |
| COc1ccc(F)cc1C(=O)NCc1ccc(-c2nn([C@@H](C)C(F)(F)F)c(N)c2C(N)=O)cc1 | human | oral | 200 mg | single dose, fasted, healthy volunteers | AUC(0-inf) | 85100 ng·h/mL |
| O=C(COc1ccc(Cl)cc1)NC12CC(c3nnc([C@H]4C[C@@H](OC(F)(F)F)C4)o3)(C1)C2 | human | oral | 45 mg | multiple doses, once daily, steady state, healthy volunteers | AUC | 36.5 µM·h |
| C=CC(=O)NC1CCN(c2ncc3ncnc(Nc4ccc(Oc5ccc6c(c5)ncn6C)c(C)c4)c3n2)CC1 | male human | oral | 60 mg | single dose, healthy volunteers | AUC(0-inf) | 14.2 µM·h |
| COc1ccc2c(c1)CN(C(=O)CCN1CCC(Cc3ccccc3)CC1)CC[S@@+]2[O-] | male human | intravenous | 0.05 mg/kg | healthy volunteers | AUC(0-inf) | 250 ng·h/mL |
| COc1ccc(-c2c(Nc3ccccn3)[nH]c3c(C4=CCCCC4)c(-c4ccccc4)nn3c2=O)cc1 | human | oral | 150 mg once daily | multiple doses, steady state, patients | AUC(0-t) | 93600 ng·h/mL |
| CC(=O)N(C)[C@H]1CCN(C(=O)c2cnc3c(c2)C[C@](C)(c2ccc(F)cc2)N3)C1 | male human | oral | 15 mg | multiple doses, once daily | AUC(0-inf) | 2.22 µM·h |
| OC[C@H]1O[C@@H](c2cc(Cc3ccc(C4CC4)cc3)c(Cl)c3c2CCO3)[C@H](O)[C@@H](O)[C@@H]1O | human | oral | 0.3 mg | single dose, fed | AUC(0-inf) | 31 ng·h/mL |
| CC(C)n1c(C2CCNCC2)nc2c([N+](=O)[O-])c(Br)c(Br)cc21 | human | oral | 75 mg | patients | AUC(0-t) | 288 ng·h/mL |
